Assay outcomes: PubChem, several laboratories
PolyA inh – yeast polyadenylation inhibition | S. cerevisiae SKY197-pL101 polyadenylation reporter, beta-gal luminescence; efflux-impaired pdr1/pdr3 knockout yeast; score 100 = 6 SD above DMSO | activity score, % at 12 µM | 0.02% of 300,000 active | AID 1875;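 active means lowest replicate activity score at least 50, where 100 means six control SD above control mean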;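 further: yeast exposed to compound for 9 h at 30 °C; higher score means more reporter readthrough which indicates perturbed polyadenylation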
NALP3 yeast inh – inhibitors of NALP3 inflammasome in yeast; 0.39% of 330,000 active; Yeast reconstituted NLRP3/ASC/caspase-1, beta-gal luminescence, 24 h; inhibition, % at 10 µM;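 active means inhibition of 50% or more; inactive means inhibition below 50%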;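 further: plate controls were induced DMSO wells for no effect and uninduced yeast grown without galactose for full effect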
L major viab – Leishmania major promastigote growth inhibition. inhibition, % at 10 µM. 9% of 200,000 active. Leishmania major promastigotes, resazurin fluorescence viability; in the data active means inhibition above about 50%;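 further: promastigotes grown with compound for 44 hours at 28 °C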
T cruzi inh – T. cruzi replication inhibition; T. cruzi beta-gal in NIH3T3, luminescence, 90 h; inhibition, % (no concentration beside the values); 1.4% of 300,000 active;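 active means mean inhibition across valid replicates above about 55%, limit read from the data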;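 further: signal also drops with host cell toxicity which is not excluded here; 0% = plate median of DMSO wells and 100% = zero luminescence signal; higher percent means less beta-gal luminescence so fewer parasites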
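System: NIH/3T3 fibroblasts plus reporter T. cruzi. Medium: DMEM plus 2% FBS. Probe or stimulus: 5000 reporter trypomastigotes per well. Compound: single 50 nL compound addition per well in DMSO. Incubation: co-culture of at least 90 h after 3 h attachment. Detection: GalScreen β-gal luminescence, detergent lysis, 60 min. Evaluation: parasite load inhibition, %.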
Calb FLC – C. albicans growth modulation with fluconazole | C. albicans CaCi-2 (fluconazole-resistant clinical isolate) + fluconazole, Alamar Blue growth, 48 h | 0.57% of 300,000 active | growth inhibition, % (test concentration not listed);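 active means growth inhibition above about 58% in most replicates, limit read from the data, passing the limit was not always enough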;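 further: all wells also contain fluconazole at 8 µg/ml as a sub-toxic cotreatment; 0% = median of DMSO wells and 100% = median of geldanamycin control wells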
NALP1 inh – blocks the NALP1 inflammasome reconstituted in yeast; S. cerevisiae NALP1/ASC/caspase-1 growth, X-gal OD620, 72 h; inhibition, % at 10 µM; 0.61% of 280,000 active; AID 2071; in the data active means inhibition mostly above about 24%, no sharp cut-off; inactive means mostly below about 32%
The depositor's hits bear a star; · = not tested or not shown. Shown is part of a subset that was picked to be rich in hits.

SMILES | PolyA inh | NALP3 yeast inh | L major viab | T cruzi inh | Calb FLC | NALP1 inh
c1ccc2c(c1)[nH]c1c(N3CCSCC3)ncnc12 | · | 0 | 86* | · | · | ·
CCCC(c1nnnn1Cc1ccc(F)cc1)N1CCN(C2CCCCC2)CC1 (configuration not stated) | 5 | 9 | 72* | 21 | -17 | 2
CCOC(=O)N(C)c1ccc(C(O)(C(F)(F)F)C(F)(F)F)cc1 | 15 | -13 | 100* | 1 | -12 | 13
O=C(C1CCCCC1)N1CCN(S(=O)(=O)c2ccc(Cl)cc2)CC1 | 8 | 27 | 0 | -3 | 0 | 0
O=C(NC(=S)Nc1ccccc1)c1ccc(-c2ccccc2)cc1 | -13 | 22 | 45 | -5 | 1 | 3
COc1ccccc1N=C(C)C1=C(O)CC(c2ccccc2)CC1=O (configuration not stated) | 1 | 48 | 53* | 24 | 4 | -5
CC(C)CN(C(=O)COc1ccc(Br)cc1C=O)C1CCS(=O)(=O)C1 (configuration not stated) | 22 | 16 | · | 34 | 0 | ·
O=[N+]([O-])c1ccccc1S(=O)(=O)NCCSc1ccccc1 | -19 | 24 | · | -3 | 7 | -5
C=CCNC(=O)COc1ccc(Br)cc1Cl | -4 | 27 | -5 | 9 | -12 | -10
O=c1c2c(ncn2C2CCCC2)n(Cc2ccccc2)c(=O)n1CCOc1ccccc1 | -3 | 11 | 4 | 16 | 4 | 20
Cc1c(C(=O)c2ccccc2C(=O)O)sc2ccccc12 | 5 | 22 | · | -10 | -10 | 8
O=C1c2cccc3cccc(c23)C(=O)N1CC1CCCO1 (configuration not stated) | -20 | 4 | 1 | -14 | 1 | 2
Nc1ccc(Sc2ccc([N+](=O)[O-])cc2)cc1 | 0 | 42 | 12 | -1 | 93* | -7
CC(=O)Nc1ccc(C(=O)N/N=C/c2ccccc2OC(=O)c2ccc(Cl)cc2)cc1 | -2 | 2 | 2 | -6 | -11 | -7
CC1CCCN(S(=O)(=O)c2cccc([N+](=O)[O-])c2)C1 (configuration not stated) | 4 | 14 | · | -5 | -12 | 6
CCOC(=O)C1=C(COC(=O)CNC(=O)c2ccc(Cl)cc2Cl)NC(=O)NC1C (configuration not stated) | 5 | 18 | · | -9 | -3 | ·
Cc1ccc2cc(C3C(C#N)=C(N)Oc4c3ccc3cccnc43)c(=O)[nH]c2c1 (configuration not stated) | -26 | 16 | 91* | -8 | 87* | 13
O=C(CN1C(=O)NC(Cc2c[nH]c3ccccc23)C1=O)NCCc1ccc(F)cc1 (configuration not stated) | 9 | 12 | · | -2 | 4 | 24
NS(=O)(=O)c1ccc(Nc2ncccc2[N+](=O)[O-])cc1 | 16 | 3 | 75* | 7 | -7 | 1
Cc1cc(N2C(=O)C(O)=C(C(=O)c3ccc(C)o3)C2c2cccc(Oc3ccccc3)c2)no1 (configuration not stated) | 8 | 17 | · | 6 | 56 | 38*
CC1(C)CC(=O)C2=C(C1)OC(N)=C(C#N)C21C(=O)N(Cc2ccccc2Cl)c2ccccc21 (configuration not stated) | -2 | 17 | 59* | 14 | 8 | 4
Cc1cc(=O)oc2cc(OCc3ccc(S(=O)(=O)N4CCOCC4)cc3)ccc12 | -8 | 15 | 80* | 31 | 22 | 12
COc1ccc(CCNC(=O)CCC(=O)Nc2nnc(C(C)C)s2)cc1OC | -3 | -7 | 60* | 1 | -2 | 34
CCN(CC)CCCNC(=O)c1cn(-c2cccc(OC)c2)c(=O)c2ccccc12 | -21 | 13 | · | -1 | -1 | 11
COc1ccccc1Nc1nc(-c2sc(NC(=O)c3ccccc3)nc2C)cs1 | -10 | 21 | 81* | -34 | -6 | 21
CCCCNc1nnc(Cc2ccc(Cl)cc2)c(=O)[nH]1 | -21 | 5 | · | -1 | -4 | 13
O=C(O)c1ccc(CSc2nc3ccccc3c(=O)n2-c2ccccc2)cc1 | 3 | 12 | · | 1 | -2 | -4
